Screening data: PubChem BioAssay, Broad Institute
Shown are actives, neighbours in structure and some others; about 5.8% of the full set was active somewhere.
IDH1 R132H inh – inhibitors of IDH1 R132H reductase, primary screen, biochemical, plate reader, single point. Isocitrate dehydrogenase [NADP] cytoplasmic (Homo sapiens), O75874. diaphorase/resazurin fluorescence, 60 min. inhibition, % at 10 µM. 0.18% of 70,000 active. AID 624101, 2012; in the data active means inhibition above about 34%; inconclusive means no clear call, values can overlap the other calls; inactive means below about 11%;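 further: 0% = DMSO and 100% = no enzyme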
Pf Dd2 growth – P. falciparum Dd2 growth inhibitors, primary screen, SYBR Green fluorescence, single dose replicates; 72 h; stronger effect = lower value; activity change, % at 10 µM; 2.3% of 94,000 active; AID 1159554, 2015; in the data active means activity change below about -80%; inconclusive means no clear call, values can overlap the other calls
KDM4C inh – inhibitors of GASC-1 (KDM4C) histone demethylase, primary screen, biochemical, single concentration HTS; Lysine-specific demethylase 4C (Homo sapiens), Q9H3R0; GST-KDM4C 2-372, H3K9me3 peptide, LANCE TR-FRET; inhibition, % at 12.5 µM; 0.15% of 96,000 active; AID 720574, 2013;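 active means mean replicate inhibition above about 25%, with at least 55% of replicates also reaching it, limit read from the data, passing the limit was not always enough; inconclusive means only one of those two conditions met; inactive means neither condition met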
Target sequence (Q9H3R0 2-372 limits assumed): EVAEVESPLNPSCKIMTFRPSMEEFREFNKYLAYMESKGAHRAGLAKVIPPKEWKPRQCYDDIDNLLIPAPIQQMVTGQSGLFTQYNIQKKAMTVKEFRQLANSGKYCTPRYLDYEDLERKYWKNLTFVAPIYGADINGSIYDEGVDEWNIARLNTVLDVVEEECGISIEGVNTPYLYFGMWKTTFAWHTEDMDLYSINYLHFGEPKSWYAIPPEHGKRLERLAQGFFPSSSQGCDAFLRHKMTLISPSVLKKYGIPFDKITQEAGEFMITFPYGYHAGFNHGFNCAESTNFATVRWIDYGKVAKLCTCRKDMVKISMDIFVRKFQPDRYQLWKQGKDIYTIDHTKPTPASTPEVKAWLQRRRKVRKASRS
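Test system – GST-tagged GASC-1 (JMJD2C) catalytic fragment, aa 2-372 · Medium – HEPES buffer, pH 7.5, plus ascorbate · Reagent – H3K9me3 peptide with Fe(II)/2OG · Compound – one test concentration per compound · Timing – 30 min reaction, 60 min detection, RT · Technique – TR-FRET with Eu antibody and ULight streptavidin, EDTA stop · Read-out basis – inhibition from TR-FRET ratio decrease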
T cruzi growth-1 – T. cruzi intracellular proliferation inhibitors, primary screen, cell-based, beta-gal Tulahuen parasites, NIH3T3 host, luminescence. T. cruzi beta-gal in NIH3T3, GalScreen luminescence, 90 h. inhibition, % at 8.34 µM. 5.9% of 77,000 active. AID 624255, 2012;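 active means mean inhibition above about 93%, with at least 55% of replicates each passing it, limit read from the data, passing the limit was not always enough; inconclusive means only one of those two conditions holds; inactive means neither condition holds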
T cruzi growth-2 – T. cruzi intracellular proliferation inhibitors, confirmation, cell-based, NIH3T3 host, beta-gal parasite, luminescence, cherry-pick; T. cruzi beta-gal in NIH3T3, GalScreen luminescence, 90 h; shares compounds with T cruzi growth-1; inhibition, % at 8.35 µM; AID 651739, 2012; 72% of 5,600 active;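 active means mean replicate inhibition above about 95% and at least 55% of replicates individually reaching it, limit read from the data; inconclusive means only one of the two criteria is met; inactive means neither criterion is met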
T cruzi growth-3 – inhibitors of intracellular T. cruzi replication, confirmation, NIH3T3 host cells, beta-gal parasites, cherry-pick, set 2; shares compounds with T cruzi growth-1; inhibition, % at 2.09 µM; T. cruzi beta-gal in NIH3T3, GalScreen luminescence, 90 h; 21% of 5,600 active; AID 651740, 2012;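 active means mean inhibition above about 95%, with at least 55% of replicates also reaching it, limit read from the data; inconclusive means meets just one of the two conditions; inactive means meets neither condition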;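 further: plate controls were neutral control median for no effect and positive control median for full effect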
NIH3T3 tox – cytotoxicity in mouse NIH/3T3 fibroblasts, confirmation, cytotoxicity control for T. cruzi proliferation inhibitor project, cell-based, cherry-pick, single point. 14% of 5,600 active. cytotoxicity (signal decrease), % at 8.35 µM. AID 651742, 2012. shares compounds with T cruzi growth-1. NIH/3T3 viability, CellTiter-Glo ATP luminescence, 90 h;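 active means mean signal decrease across replicates above about 35% based on untreated-well scatter, with enough replicates individually passing, limit read from the data; inconclusive means no rule stated though some were filed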;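 further: 0% = median of neutral control wells and 100% = median of positive control wells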
NIH3T3 tox 2 – NIH/3T3 fibroblast cytotoxicity, confirmation, cytotoxicity control, cell-based, cherry-pick, single point, set 2. shares compounds with T cruzi growth-1. NIH/3T3 viability, CellTiter-Glo ATP luminescence, 90 h. inhibition, % at 24.9 µM. 56% of 5,600 active. AID 651744, 2012;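 active means mean loss of cell viability signal at or above a set limit, and enough replicates individually reaching it; inconclusive means meets only the mean limit or only the replicate share; inactive means meets neither condition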;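 further: 0% = median of neutral control wells and 100% = median of positive control wells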
An asterisk follows results filed as active; ? = inconclusive; · = not tested or not shown.

SMILES | IDH1 R132H inh | Pf Dd2 growth | KDM4C inh | T cruzi growth-1 | T cruzi growth-2 | T cruzi growth-3 | NIH3T3 tox | NIH3T3 tox 2
COc1cccc(C#Cc2ccc([C@@H]3[C@H](C#N)N(C(=O)C4CC4)[C@H]3CO)cc2)c1 | · | -40 | -2 | ? | 94 | 112* | 8 | 25*
CN(C)C(=O)c1cccc(-c2ccc3c(c2)[C@H]2[C@H](CCN2C(=O)c2ccc(F)cc2)[C@@H](CO)N3C)c1 | · | -42 | 3 | 23 | · | · | · | ·
C[C@H](CO)N1C[C@H](C)[C@H](CN(C)Cc2ccc(Cl)c(Cl)c2)Oc2c(NC(=O)Nc3ccc4c(c3)OCO4)cccc2C1=O | · | -30 | 2 | ? | 101* | 90 | 8 | 27*
O=C(C[C@H]1CC[C@@H]2[C@H](COC[C@@H](O)CN2C(=O)Nc2ccc(Cl)cc2)O1)NCCc1ccncc1 | · | 7 | -2 | 106* | 96* | 84 | -5 | -11
COc1ccc(S(=O)(=O)N(C)C[C@H]2OCCCC[C@@H](C)Oc3ccc(NS(=O)(=O)c4ccc(F)cc4)cc3C(=O)N([C@H](C)CO)C[C@H]2C)cc1 | 0 | -74 | -2 | 114* | 106* | 75 | -17 | -17
CC(=O)Nc1ccc2c(c1)C(=O)N(C)[C@H]1CC[C@@H](CC(=O)NCC3CC3)O[C@@H]1CO2 | · | 11 | -1 | -21 | · | · | · | ·
C[C@@H]1CN([C@H](C)CO)S(=O)(=O)c2ccc(C#Cc3ccccc3)cc2O[C@H]1CN(C)S(=O)(=O)c1cn(C)cn1 | -4 | -86* | -2 | 99* | 107* | 37 | 67* | 51*
Cc1ccc(S(=O)(=O)Nc2ccc3c(c2)C(=O)N([C@H](C)CO)C[C@@H](C)[C@@H](CN(C)S(=O)(=O)c2ccc(C)cc2)OCCCC[C@@H](C)O3)cc1 | · | -79 | -2 | 93 | · | · | · | ·
O=C(Nc1ccccc1F)N1CCCCN2[C@H](CO)[C@H](c3ccc(C4=CCCC4)cc3)[C@@H]2C1 | · | 1 | -2 | 110* | 109* | 62 | -6 | 13
CC(C)CC#Cc1ccc2c(c1)O[C@H](CN(C)C(=O)C1CCCCC1)[C@H](C)CN([C@H](C)CO)S2(=O)=O | · | -66 | -1 | 111* | 99* | 106* | 63* | 104*
COc1ccc2c3c([nH]c2c1)[C@@H](CO)N(C(=O)NC(C)C)CC31CCN(C(=O)NC(C)C)CC1 | · | -12 | 1 | · | · | · | · | ·
COc1ccc(S(=O)(=O)N(C)C[C@H]2OCCCC[C@@H](C)Oc3ccc(N(C)C)cc3C(=O)N([C@H](C)CO)C[C@H]2C)cc1 | 0 | -12 | -2 | 117* | 57 | -10 | 25 | 21
N#Cc1cccc(-c2ccc3c(c2)[C@H]2[C@H](CCN2S(=O)(=O)c2cccc(F)c2)[C@@H](CO)N3)c1 | · | 10 | -1 | ? | 106* | 48 | 46* | 51*
O=C(CCCCCC(=O)Nc1ccccc1O)N/N=C/c1cccs1 | 0 | · | · | · | · | · | · | ·
COCCNC(=O)C[C@@H]1C[C@H]2c3cc(NC(=O)Nc4ccc(OC)cc4)ccc3O[C@H]2[C@@H](CO)O1 | 0 | -5 | 0 | -28 | · | · | · | ·
N#C[C@@H]1[C@H](c2ccc(C#CC3CCCC3)cc2)[C@@H](CO)N1S(=O)(=O)c1ccccc1 | · | -16 | -1 | 97* | 96* | 107* | 13 | 108*
C[C@H](CO)N1C[C@H](C)[C@H](CN(C)S(=O)(=O)c2ccccc2)OCCCC[C@H](C)Oc2ccc(NC(=O)Nc3cccc4ccccc34)cc2C1=O | 3 | -45 | -1 | 90 | · | · | · | ·
CCC(=O)N1CC[C@H]2[C@@H]1c1cc(-c3cccc(OC)c3)ccc1N(C)[C@H]2CO | · | -1 | 0 | 99* | 101* | 77 | 11 | -4
CCCNC(=O)C[C@@H]1CC[C@@H]2[C@H](COC[C@@H](O)CN2Cc2ccccc2F)O1 | · | -30 | 0 | 111* | 31 | -14 | -16 | 0
C/C=C/c1ccc2c(c1)O[C@H](CN(C)Cc1cccnc1)[C@H](C)CN([C@H](C)CO)S2(=O)=O | 0 | 9 | -1 | 39 | · | · | · | ·
O=C(c1ccc2c(c1)OCO2)N1CCCCN2[C@H](CO)[C@H](c3ccc(-c4ccccc4)cc3)[C@@H]2C1 | · | -49 | 0 | 57 | · | · | · | ·
COc1cccc(S(=O)(=O)N2CCCCN3[C@H](CO)[C@H](c4ccc(-c5ccncc5)cc4)[C@@H]3C2)c1 | · | -12 | -1 | 113* | 109* | 104* | -27 | 10
O=C(c1ccncc1)N1CCCCN2[C@@H](CO)[C@H](c3ccc(C#Cc4ccccn4)cc3)[C@@H]2C1 | · | -4 | 1 | 105* | ? | 15 | 2 | 3
C[C@@H]1CN([C@H](C)CO)S(=O)(=O)c2ccc(-c3cccc(C(=O)N(C)C)c3)cc2O[C@@H]1CN(C)C(=O)Nc1ccccc1 | 9 | 7 | 2 | 58 | · | · | · | ·
Cc1ccccc1S(=O)(=O)N1CCCCN2[C@@H](CO)[C@H](c3ccc(C#CCN(C)C)cc3)[C@@H]2C1 | · | -49 | 2 | 67 | · | · | · | ·
N#C[C@@H]1[C@H](c2ccc(C#CC3CCCCC3)cc2)[C@@H](CO)N1C(=O)Cc1ccccn1 | · | -76 | 0 | 99* | 96* | 103* | 2 | 99*
C[C@@H]1CN([C@H](C)CO)S(=O)(=O)c2ccc(C#Cc3ccc(F)cc3)cc2O[C@@H]1CN(C)S(=O)(=O)c1ccc(F)cc1 | 0 | -63 | 1 | ? | ? | 112* | 12 | 71*
